Screens from PubChem.
Sampled rows, rich in hits. Any-hit rate of the full collection: about 1.8%.
PPC-1+TRAIL kill – PPC-1 cancer cell killing with TRAIL present. PPC-1 cells + TRAIL, ATPLite viability luminescence. cell killing (% activity), % at 4 µM or 5 µM. 0.41% of 220,000 active;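 active = cell killing above 50% in the first pass at 4 µM, then a duplicate retest at 5 µM averaging 50% or more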;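 also: plate controls were cells with TRAIL plus DMSO for no effect and medium-only wells lacking cells for full effect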
STAT3 inh – STAT3 signaling inhibition; U3A cells, IL-6 STAT3-luciferase reporter, luminescence; host cell line lacks STAT1; inhibition, % at 5.5 µM; 0.89% of 190,000 active; AID 862;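 active = inhibition above the mean inhibition across all screened compounds plus 3 SD, cut at about 44% in these data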;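 also: 0% = DMSO only wells and 100% = 100 µM nifuroxazide control wells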
TRAIL sens C8 – caspase-8 TRAIL sensitization; inhibition (viability loss, TRAIL sensitization), % at 10 µM; AID 624354; 1% of 360,000 active; NB7+C8 cells + TRAIL, ATPlite viability luminescence;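 active = compounds causing at least 50% loss of cell viability in the single-dose screen, relative to plate controls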
STAT3 activator – increases IL-6 driven STAT3 reporter signal. 0.91% of 190,000 active. AID 871. U3A cells, IL-6 STAT3-luciferase reporter, luminescence; 100% = signal with IL-6 EC80 alone. activation (% of control), % at 5.6 µM;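 active = activation above the screen-wide mean of compound activation plus 3 SD, cut at about 130% in these data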;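 also: 0% = background luminescence of wells with medium and substrate only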
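System – human U3A cells carrying STAT3-luciferase construct · Probe or stimulus – Interleukin-6, 33 ng/mL · Schedule – compound 1 h, then IL-6 6 h at 37 °C · Signal – luminescence from STAT3-driven luciferase reporter · Evaluation – percent of IL-6-only median luminescence · Benchmarks – IL-6-only high control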
STAT1 inh – inhibitors of IFN-gamma induced STAT1 signaling; NIH 3T3 STAT1-luciferase reporter, luminescence; inhibition, % at 5.5 µM; 0.35% of 200,000 active;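 active = inhibition above a set limit, the mean inhibition across all tested compounds plus 3 SD, cut at about 34% in these data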;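 also: 0% = IFN-gamma with DMSO and 100% = IFN-gamma with 300 µM nifuroxazide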
Active calls of the source: *; ! = not active in a repeat.

For COc1ccccc1/C=C/C1(C(=O)NC2CCCC2)CC(=O)N1c1ccc(F)cc1 (stereo not given) the results were PPC-1+TRAIL kill 7, STAT3 inh 3, TRAIL sens C8 92*, STAT3 activator 100 and STAT1 inh 11.
`O=C(NCCc1c[nH]c2ccccc12)c1cnc2sccn2c1=O` gave PPC-1+TRAIL kill 13, STAT3 inh -31, TRAIL sens C8 16, STAT3 activator 135* and STAT1 inh -30.
Screening CCOC(=O)[C@H]1[C@H]2COc3ccccc3[C@@H]2N2C(=O)c3ccccc3NC(=O)[C@@]12C returned TRAIL sens C8 -16.
Screening NC(=O)CC(NC(=O)c1ccc(Br)cc1)c1ccc(NC2CCCCCC2)c([N+](=O)[O-])c1 (stereo not given) returned TRAIL sens C8 9.
Screening CCC(C(=O)O/N=C(\N)c1ccccc1)c1ccccc1 (stereo not given) returned PPC-1+TRAIL kill 11, STAT3 inh 6, TRAIL sens C8 71*, STAT3 activator 96 and STAT1 inh -4.
Screening Cc1ccc(C(=O)OCC(=O)NCc2ccccc2)s1 returned TRAIL sens C8 3.
For COc1ccc(Cl)c(-c2cc(C(=O)Nc3ccccc3)[nH]n2)c1 the results were TRAIL sens C8 24.
Screening CCOC(=O)c1sc(=NC(=O)c2ccc(F)cc2)n(C)c1C returned TRAIL sens C8 24.
Screening CCN(CC)C(=O)Oc1ccc2c(=O)c(-c3ccc(OC)cc3)coc2c1 returned PPC-1+TRAIL kill -2, STAT3 inh 16, TRAIL sens C8 22, STAT3 activator 88 and STAT1 inh -47.
`CC(C)c1ccc2c(c1)CC[C@H]1[C@](C)(CN)CCC[C@]21C` gave TRAIL sens C8 68*!.
`COc1ccccc1NC(CC(=O)c1ccccc1)C(=O)OCC(=O)c1ccc(C)c(C)c1` (stereo not given) gave PPC-1+TRAIL kill 29, STAT3 inh -8, TRAIL sens C8 58*, STAT3 activator 107 and STAT1 inh -26.
`O=c1[nH]c2ccccc2nc1/C=C/c1ccc(F)cc1` gave PPC-1+TRAIL kill 17, STAT3 inh 5, TRAIL sens C8 53*, STAT3 activator 99 and STAT1 inh -67.
CCCCCCCNC(=O)C1(CC2CC(c3cccc(Br)c3)=NO2)CCNCC1 (stereo not given) was read as TRAIL sens C8 87*.
`Cc1ccccc1N(C)S(=O)(=O)c1nnc(NC(=O)c2ccco2)s1` gave TRAIL sens C8 -3.
`COc1ccc2cc1Oc1ccc(cc1)CC1c3c(cc(OC)c4c3Oc3cc5c(cc3O4)CCNC5C2)CCN1C` (stereo not given) gave PPC-1+TRAIL kill 23 and TRAIL sens C8 93*.
`CCOc1ccc(NC(=O)c2ccccc2CO)cc1` gave PPC-1+TRAIL kill 9, STAT3 inh 12, TRAIL sens C8 9, STAT3 activator 94 and STAT1 inh -28.
`CCOCCCNC(=S)N(CCCN(C)C)Cc1cc2cc3c(cc2[nH]c1=O)OCCO3` gave TRAIL sens C8 -4.
For C#CCOCCOCCOCCNc1nc(N2CCN(C(=O)CCCCCCCCCCNC(=O)[C@H](CCCCN)n3cc(C[C@@H](C)CC)nn3)CC2)nc(N2CCN(C(=O)CCCCCCCCCCNC(=O)[C@H](CCCN=C(N)N)n3cc(C[C@@H](C)CC)nn3)CC2)n1 the results were TRAIL sens C8 94*.
For COc1ccc(C(=O)Nc2ccc(N3CCN(c4ccc(OC)cc4)CC3)c(C#N)c2)cc1 the results were PPC-1+TRAIL kill 3, STAT3 inh 3, TRAIL sens C8 0, STAT3 activator 103 and STAT1 inh 1.
COc1ccc(-c2ccc(-c3nnn(CC(=O)N4CCOCC4)n3)cc2)cc1 was read as PPC-1+TRAIL kill 0, STAT3 inh 20, TRAIL sens C8 52*, STAT3 activator 91 and STAT1 inh -16.
CSc1cccc(NC(=S)N(CCC(C)C)C2CCN(C(C)C)CC2)c1 was read as PPC-1+TRAIL kill 21, STAT3 inh 8, TRAIL sens C8 9, STAT3 activator 95 and STAT1 inh 5.
Screening CC(=O)Nc1c(O)[nH]c2ccccc12 returned PPC-1+TRAIL kill 0, STAT3 inh 0, TRAIL sens C8 -46, STAT3 activator 102 and STAT1 inh -10.
For Cc1c(Cl)cccc1NC(=S)N=Nc1c(O)n(CN2CCOCC2)c2ccccc12 the results were PPC-1+TRAIL kill 53*, STAT3 inh 2, TRAIL sens C8 -4, STAT3 activator 102 and STAT1 inh 7.
`Fc1cccc(/C=N/Nc2nncc3ccccc23)c1` gave TRAIL sens C8 84*.
For O=C(/C=C/c1ccc(OC(F)F)cc1)Nc1cccc(S(=O)(=O)NC2=NCCCCC2)c1 the results were TRAIL sens C8 57*.
`O=C(Sc1cccc2cccnc12)c1ccc(F)cc1` gave PPC-1+TRAIL kill 58*, STAT3 inh 30, STAT3 activator 76 and STAT1 inh -81.
Cc1nc2c(ccc3nc(NC(=O)C4CC4)sc32)s1 was read as PPC-1+TRAIL kill 20, STAT3 inh -67, TRAIL sens C8 20, STAT3 activator 157* and STAT1 inh -61.
COc1cc(/C=C2\SC(N)=NC2=O)ccc1OCC(=O)Nc1ccccc1C was read as TRAIL sens C8 8.
Cc1ccccc1OCC(=O)Nc1cccc(C(=O)O)c1 was read as PPC-1+TRAIL kill 35, STAT3 inh 103*, TRAIL sens C8 37, STAT3 activator 9 and STAT1 inh 97*.
For CC(C)(C)c1ccc(C(=O)Nc2ccc(C=C(C#N)C#N)cc2)cc1 the results were PPC-1+TRAIL kill 50*, STAT3 inh 15, TRAIL sens C8 53*, STAT3 activator 88 and STAT1 inh -4.
`Clc1nc(Cl)c2ncn(-c3ccccc3)c2n1` gave TRAIL sens C8 65*.
Screening COc1ccc(NC(=O)c2cc3ccc(O)cc3o/c2=N\O)cc1 returned TRAIL sens C8 74*.
Screening CCOc1ccccc1CNC(=O)C1CCN(c2nn3c(=O)cc(C)nc3s2)CC1 returned TRAIL sens C8 0.
CSc1nnc(NC(=O)c2nc(S(=O)(=O)Cc3ccccc3)ncc2Cl)s1 was read as TRAIL sens C8 82*.
For COc1cc(OC)c(NC(=O)CCCNC(=O)Cn2cnc3sc(C)c(C)c3c2=O)cc1Cl the results were TRAIL sens C8 8.
CN=c1scc(-c2ccccc2F)n1/N=C(\C)c1cccnc1 was read as PPC-1+TRAIL kill 42, STAT3 inh 2, TRAIL sens C8 63*, STAT3 activator 98 and STAT1 inh -34.
For CCC1=NN(C(=O)c2ccc(C)cc2)C(O)(c2ccc(Br)cc2)C1 (stereo not given) the results were PPC-1+TRAIL kill 9, STAT3 inh 2, TRAIL sens C8 10, STAT3 activator 99 and STAT1 inh -4.
